From ChEMBL document CHEMBL1148799, “Solid-phase synthesis and insights into structure-activity relationships of safinamide analogues as potent and selective inhibitors of type B monoamine oxidase” (J Med Chem, 2007)

How the values were obtained:
[1] = target: T1, Amine oxidase [flavin-containing] A (Rattus norvegicus, UniProt P21396); assay: Inhibition of rat brain mitochondria MAOA by radioenzymatic assay
T1 sequence (P21396 whole entry): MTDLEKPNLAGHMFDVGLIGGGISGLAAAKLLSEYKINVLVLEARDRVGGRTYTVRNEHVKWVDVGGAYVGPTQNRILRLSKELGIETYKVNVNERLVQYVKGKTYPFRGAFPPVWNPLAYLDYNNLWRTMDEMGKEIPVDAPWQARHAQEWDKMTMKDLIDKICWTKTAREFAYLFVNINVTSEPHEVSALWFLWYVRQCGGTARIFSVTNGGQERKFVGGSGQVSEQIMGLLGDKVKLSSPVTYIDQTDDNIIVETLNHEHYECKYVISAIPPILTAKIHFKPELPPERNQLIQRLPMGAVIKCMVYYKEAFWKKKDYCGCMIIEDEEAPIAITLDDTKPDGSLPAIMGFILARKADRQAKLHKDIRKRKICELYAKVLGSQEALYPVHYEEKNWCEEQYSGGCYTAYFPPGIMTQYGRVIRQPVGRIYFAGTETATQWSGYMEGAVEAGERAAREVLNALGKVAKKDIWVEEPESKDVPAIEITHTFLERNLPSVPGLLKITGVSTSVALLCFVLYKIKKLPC
Outline: (§1)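 Rat brain mitochondrial pellet (500 µg protein) in 0.1 M phosphate buffer, pH 7.40, preincubated 30 min at 37 °C with inhibitor (as methanesulfonate salt) or buffer. Then 5 µM ¹⁴C-5-HT for 30 min at 37 °C, stopped with HCl. Ether-extracted acidic metabolites counted by liquid scintillation. IC50 by nonlinear regression from 5–8 concentrations (10^-10–10^-5 M) in duplicate, or % inhibition at one concentration.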

[2] = target: T2, Amine oxidase [flavin-containing] B (Rattus norvegicus, UniProt P19643); assay: Inhibition of rat brain mitochondria MAOB by radioenzymatic assay
T2 sequence (P19643 whole entry): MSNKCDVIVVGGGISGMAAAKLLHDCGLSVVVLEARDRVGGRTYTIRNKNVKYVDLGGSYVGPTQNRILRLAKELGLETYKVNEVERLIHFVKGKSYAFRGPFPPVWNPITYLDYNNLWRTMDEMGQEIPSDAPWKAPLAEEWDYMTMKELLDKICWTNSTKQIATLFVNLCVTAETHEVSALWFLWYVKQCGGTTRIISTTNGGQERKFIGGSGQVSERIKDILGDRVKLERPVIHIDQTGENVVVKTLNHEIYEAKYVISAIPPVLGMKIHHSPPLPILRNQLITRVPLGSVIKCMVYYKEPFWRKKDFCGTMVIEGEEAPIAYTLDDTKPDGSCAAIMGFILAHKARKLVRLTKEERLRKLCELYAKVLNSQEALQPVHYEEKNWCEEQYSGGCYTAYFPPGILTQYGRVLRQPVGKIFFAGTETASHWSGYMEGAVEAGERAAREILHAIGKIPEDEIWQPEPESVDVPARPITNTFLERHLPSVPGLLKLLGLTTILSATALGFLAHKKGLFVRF
Outline: as §1, with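 “Then 0.5” for “Then 5”, “µM ¹⁴C-PEA” for “µM ¹⁴C-5-HT”, “for 10” for “for 30”, “with perchloric acid. Toluene-extracted” for “with HCl. Ether-extracted acidic”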

[3] = species on record: Rattus norvegicus; assay: Selectivity index, ratio of IC50 for rat brain mitochondria MAOA to IC50 for rat brain mitochondria MAOB
Outline: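 IC50(MAO-A)/IC50(MAO-B). Both come from radioenzymatic assays on rat brain mitochondria after 30 min inhibitor preincubation at 37 °C, pH 7.40. MAO-A used 5 µM ¹⁴C-5-HT for 30 min; MAO-B used 0.5 µM ¹⁴C-PEA for 10 min. IC50s from nonlinear regression of duplicate 5–8-point curves.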

[4] = target: T1, Amine oxidase [flavin-containing] A; assay: Inhibition of rat brain mitochondria MAOA at 100 uM by radioenzymatic assay; outline: as §1
[5] = target: T2, Amine oxidase [flavin-containing] B; assay: Inhibition of rat brain mitochondria MAOB at 10 uM by radioenzymatic assay
Outline: as §1, with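 “Then 0.5” for “Then 5”, “µM ¹⁴C-PEA” for “µM ¹⁴C-5-HT”, “for 10” for “for 30”, “with perchloric acid. Toluene-extracted” for “with HCl. Ether-extracted acidic”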

Row | SMILES | IC50 [1] | IC50 [2] | Selectivity index [3] | inhibition at 100 µM [4] | inhibition at 10 µM [5]
1 | NC(=O)[C@@H](NCc1ccc(OCc2cccc(F)c2)cc1)c1ccccc1 | 34 µM | 10 µM | 3.4 | – | –
2 | NC(=O)[C@@H](NCc1ccc(OCc2ccccc2)cc1)c1ccccc1 | – | 73.8 µM | – | 35% | –
3 | C[C@@H](NCc1ccc(OCc2cccc(F)c2)cc1)C(N)=O | 42 µM | – | – | – | –
4 | NC(=O)[C@@H](NCc1ccc(OCc2ccc([N+](=O)[O-])cc2)cc1)c1ccccc1 | – | – | – | 16% | 4%
5 | NC(=O)[C@@H](CO)NCc1ccc(OCc2cccc(Cl)c2)cc1 | 100 µM | – | 909 | – | –
6 | NC(=O)[C@@H](NCc1ccc(OCc2cccc(Cl)c2)cc1)c1ccccc1 | – | 10.1 µM | – | 33% | –
7 | C[C@H](NCc1ccc(OCc2ccc([N+](=O)[O-])cc2)cc1)C(N)=O | – | – | – | 22% | 37%
8 | NC(=O)[C@H](CO)NCc1ccc(OCc2cccc(F)c2)cc1 | 100 µM | – | 714 | – | –
9 | NC(=O)[C@@H](NCc1ccc(OCc2ccc(Cl)cc2)cc1)c1ccccc1 | – | – | – | 27% | 34%
10 | NC(=O)CNCc1ccc(OCc2ccc([N+](=O)[O-])cc2)cc1 | 21.2 µM | 9.1 µM | 2.3 | – | –

Now from value to compound:

Row | IC50 [1] | IC50 [2] | Selectivity index [3] | inhibition at 100 µM [4] | inhibition at 10 µM [5] | SMILES
11 | 13.6 µM | 2.24 µM | 6.1 | – | – | NC(=O)CNCc1ccc(OCc2cccc(F)c2)cc1
12 | – | 0.033 µM | 3460 | – | – | C[C@H](NCc1ccc(OCc2cccc(Cl)c2)cc1)C(N)=O
13 | – | 0.043 µM | 1970 | – | – | NC(=O)[C@H](CO)NCc1ccc(OCc2cccc(Cl)c2)cc1
14 | – | 1.1 µM | – | 47% | – | NC(=O)[C@H](CO)NCc1ccc(OCc2ccc(Cl)cc2)cc1
15 | – | 7.01 µM | – | 38% | – | NC(=O)[C@H](CO)NCc1ccc(OCc2ccc([N+](=O)[O-])cc2)cc1
16 | 90 µM | 0.41 µM | 220 | – | – | NC(=O)[C@H](CO)NCc1ccc(OCc2ccccc2)cc1
17 | 72 µM | 0.8 µM | 90 | – | – | C[C@@H](NCc1ccc(OCc2cccc(Cl)c2)cc1)C(N)=O
18 | 45 µM | 0.24 µM | 188 | – | – | C[C@@H](C(N)=O)N1CCc2cc(OCc3cccc(F)c3)ccc2C1
19 | 50 µM | 0.017 µM | 2940 | – | – | C[C@H](C(N)=O)N1CCc2cc(OCc3cccc(F)c3)ccc2C1
20 | 12.4 µM | 7.1 µM | 1.7 | – | – | NC(=O)CNCc1ccc(OCc2ccc(Cl)cc2)cc1
21 | 37 µM | 0.34 µM | 109 | – | – | NC(=O)CNCc1ccc(OCc2cccc(Cl)c2)cc1
22 | 8.5 µM | 3.15 µM | 2.7 | – | – | NC(=O)CNCc1ccc(OCc2ccccc2)cc1
23 | 101 µM | 0.26 µM | 388 | – | – | C[C@H](NCc1ccc(OCc2ccccc2)cc1)C(N)=O
24 | – | 2.2 µM | – | 37% | – | C[C@H](NCc1ccc(OCc2ccc(Cl)cc2)cc1)C(N)=O
